Our source for the ED50 and IC50 values is ChEMBL document CHEMBL1125800, “Design of potent linear PAF antagonists” (J Med Chem, 1991).

Holding throughout (assay type): functional
For test [1], the system named is Rattus norvegicus. In words: In vivo inhibition of PAF induced hypotension in rats after intravenous administration. Conditions: read-out: ID50 (the source's name). A digest of the protocol: (§1)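 Male Sprague-Dawley rats (180–220 g) were anesthetized with pentobarbital (50 mg/kg ip), with carotid blood pressure recorded. Compound was given iv in saline (1 mL/kg) via a femoral vein 3 min before PAF (0.5 µg/kg iv). Controls received vehicle. Percent inhibition of hypotension versus controls gave ID50 by linear regression over ≥4 doses, each the mean of ≥2 experiments.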

The species entered for a further test is Oryctolagus cuniculus. In words: In vitro inhibition of platelet aggregation (rabbit) induced by PAF. A digest of the protocol: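 Aggregation of platelet-rich plasma, obtained by spinning blood at 250 g for 10 min at 4 °C. The PRP was diluted with platelet-poor plasma (3000 g, 10 min) to […]. Aggregation was triggered with C18-PAF at 1.5 × 10⁻⁸ M and read on an aggregometer. IC50 was taken by linear regression from one curve of ≥4 concentrations, each the mean of 1–3 experiments.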

In test [2] the test system is Rattus norvegicus. Description: In vivo inhibition of PAF induced hypotension in rats after intravenous administration. Conditions: read-out: ID50 (the source's name). A digest of the protocol: as §1

What is called IC50 is the concentration at which inhibition is half-maximal. Lower therefore signals greater potency in that assay.

Turning to `CCCCCCCCCCCCCCCNC(=O)OCC1COC(COC(=O)N(Cc2cccc[n+]2CC)C(C)=O)O1.[I-]` (centres undefined), the ED50 in the test on Rattus norvegicus [1] turned out to be 0.085 mg/kg. For the same molecule, the IC50 in the test listed under Oryctolagus cuniculus (Oryctolagus cuniculus) turned out to be 7.5 nM.
As to `CC[n+]1ccccc1CN(C(C)=O)C(=O)OCCOCCOC(=O)NCC1CCCCC1`, in the test listed under Oryctolagus cuniculus (Oryctolagus cuniculus), the IC50 was determined as 2000 nM.
The molecule `CCCCCCCCCCCCCCCCCNC(=O)OCCOCCOC(=O)N(Cc1cccc[n+]1CC)C(=O)OCC` gave an IC50 in the test filed under Oryctolagus cuniculus (Oryctolagus cuniculus) of 8.8 nM.
The same measure, in the same setting: to `CCCCCCCCCCCCCCCNC(=O)OCCOCCOC(=O)N(Cc1cccc[n+]1CCC)C(C)=O` belongs 230 nM.
Regarding `CCCCCCCCCCCCCCCNC(=O)OCC1OCC(COC(=O)N(Cc2cccc[n+]2CC)C(C)=O)O1.[I-]` (centres undefined), the ED50 in the test on Rattus norvegicus [1] came out at 0.11 mg/kg. The molecule further showed an IC50 in the test filed under Oryctolagus cuniculus (Oryctolagus cuniculus) of 26 nM.
On the same counts, the results for `CCCCCCCCCCCCCCCCCNC(=O)OCC[S+]([O-])CCOC(=O)N(Cc1cccc[n+]1CC)C(C)=O.[I-]` (centres undefined) are 0.025 mg/kg and 27 nM.
On the same counts, the results for `CCCCCCCCCCCCCCCNC(=O)OCCOCCOC(=O)CCCCC[n+]1ccsc1.Cc1ccc(S(=O)(=O)[O-])cc1` are more than 5 mg/kg and 12000 nM.
In the test filed under Oryctolagus cuniculus, `CCCCCCCCCCCCCCCCCNC(=O)OCCSCCOC(=O)N(Cc1cccc[n+]1CC)C(C)=O` [listing 1 of 3 here] gave an IC50 of 8.6 nM.
In turn, `CCCCCCCCCCCCCCCCCNC(=O)OCCOCCOC(=O)N(Cc1cccc[n+]1CC)C(C)=O` returned an IC50 in the test filed under Oryctolagus cuniculus (Oryctolagus cuniculus) of 17 nM.
`CCCCCCCCCCCCCCCCCNC(=O)OCCSCCOC(=O)N(Cc1cccc[n+]1CC)C(C)=O` [listing 2 of 3 here] had an IC50 in the test filed under Oryctolagus cuniculus of 5.6 nM.
Regarding `CCCCCCCCCCCCCCCCCNC(=O)OCCSCCOC(=O)N(Cc1cccc[n+]1CC)C(=O)c1ccccc1OC.[I-]`, the ED50 in the test with Rattus norvegicus [1] was found to be 0.019 mg/kg. In the test filed under Oryctolagus cuniculus (Oryctolagus cuniculus), this molecule gave an IC50 of 9.1 nM.
As for `CCCCCCCCCCCCCCCCCNC(=O)OCCS(=O)(=O)CCOC(=O)N(Cc1cccc[n+]1CC)C(C)=O.[I-]`, the ED50 with Rattus norvegicus [1] was 0.019 mg/kg. This molecule registered an IC50 in the test filed under Oryctolagus cuniculus (Oryctolagus cuniculus) of 11 nM.
For `CCCCCCCCCCCCCCCCNC(=O)OCCSCCOC(=O)N(Cc1cccc[n+]1CC)C(C)=O.[I-]`, the ED50 in the test with Rattus norvegicus [1] came out at 0.01 mg/kg. In the test filed under Oryctolagus cuniculus (Oryctolagus cuniculus), the IC50 turned out to be 14 nM.
The matching figures for `CCCCCCCCCCCCCCCCCCCCCCOC(=O)N(Cc1cccc[n+]1CC)C(C)=O.[I-]`: 0.53 mg/kg and 1400 nM.
On to `CCCCCCCCCCCCCCCNC(=O)OCCOCCOCCOC(=O)N(Cc1cccc[n+]1CC)C(C)=O.[I-]`, for which the ED50 with Rattus norvegicus [1] amounted to 0.028 mg/kg. The molecule also yielded an IC50 in the test listed under Oryctolagus cuniculus (Oryctolagus cuniculus) of 12 nM.
For `CCCCCCCCCCCCCCCCCCNC(=O)OCCCOC(=O)N(Cc1cccc[n+]1CC)C(C)=O.[I-]`, in the test on Rattus norvegicus [1], the ED50 is 0.02 mg/kg. The molecule also displayed an IC50 in the test filed under Oryctolagus cuniculus (Oryctolagus cuniculus) of 23 nM.
As for `CCCCCCCCCCCCCCCCCCNC(=O)OCC(COC(=O)N(Cc1cccc[n+]1CC)C(C)=O)OC.[Cl-]` (centres undefined) [CV-6209], in the test on Rattus norvegicus [2], the ED50 amounted to 7.8 µg/kg. For the same molecule, the midpoint of inhibition in the test filed under Oryctolagus cuniculus (Oryctolagus cuniculus), the IC50, lay at 12 nM.
In the case of `CCCCCCCCCCCCCCCCCNC(=O)OCCSCCOC(=O)N(Cc1cccc[n+]1CC)C(=O)OCC.[I-]`, the ED50 with Rattus norvegicus [1] turned out to be 0.028 mg/kg. In the test listed under Oryctolagus cuniculus (Oryctolagus cuniculus), inhibition was half-maximal at 18 nM (IC50).
Regarding `CCCCCCCCCCCCCCCNC(=O)OCCCCCOC(=O)N(Cc1cccc[n+]1CC)C(C)=O`, in the test listed under Oryctolagus cuniculus (Oryctolagus cuniculus), the IC50 turned out to be 24 nM.
On the same count and under the same terms, next, `CC[n+]1ccccc1CN(C(C)=O)C(=O)OCCOCCOC(=O)NCCCc1ccccc1`: 1300 nM.
Still for that read-out and setting: next, `CCCCCCCCCCCCCCCCOCCSCCOC(=O)N(Cc1cccc[n+]1CC)C(C)=O`: 5.1 nM.
`CCCCCCCCCCCCCCCCCCNC(=O)OCCSCCOC(=O)N(Cc1cccc[n+]1CC)C(C)=O.[I-]`: the ED50 with Rattus norvegicus [1] turned out to be 0.015 mg/kg. The same molecule had an IC50 in the test listed under Oryctolagus cuniculus (Oryctolagus cuniculus) of 5.9 nM.
On the same counts, the results for `CCCCCCCCCCCCCCCCCCCCOC(=O)N(Cc1cccc[n+]1CC)C(C)=O.[I-]` are 0.33 mg/kg and 160 nM.
With `CCCCCCCCCCCCCCCNC(=O)OCCSCCOC(=O)N(Cc1cccc[n+]1CC)C(C)=O.[I-]`, in the test on Rattus norvegicus [1], the ED50 was 0.04 mg/kg. In the test listed under Oryctolagus cuniculus (Oryctolagus cuniculus), this molecule displayed an IC50 of 8.4 nM.
Take `CCCCCCCCCCCCCCCCCNC(=O)OCCSCCOC(=O)N(Cc1cccc[n+]1CC)C(=O)C(C)(C)C.[I-]`: the ED50 with Rattus norvegicus [1] came out at 0.33 mg/kg. Moreover, the IC50 in the test listed under Oryctolagus cuniculus (Oryctolagus cuniculus) came to 150 nM.
`CCCCCCCCCCCCCCCCCCNC(=O)OCCOCCOC(=O)N(Cc1cccc[n+]1CC)C(C)=O.[I-]`: the ED50 in the test with Rattus norvegicus [1] was 0.019 mg/kg. In the test listed under Oryctolagus cuniculus (Oryctolagus cuniculus), this molecule gave an IC50 of 18 nM.
The matching figures for `CCCCCCCCCCCCCCCCCCOCCOCCOC(=O)N(Cc1cccc[n+]1CC)C(C)=O.[I-]`: 0.024 mg/kg and 22 nM.
As to `CCCCCCCCCCCCCCCNC(=O)OCCOCCOC(=O)N(Cc1cccc[n+]1CC)C(C)=O`, the IC50 in the test filed under Oryctolagus cuniculus (Oryctolagus cuniculus) worked out at 22 nM.
Same read-out and setting: to `CCCCCCCCCCCCCCCNC(=O)OCCOCCOC(=O)N(Cc1cccc[n+]1CC)C(=O)OCC` belongs 23 nM.
Same read-out and setting: next, `CCCCCCCCCCCCCCCCCNC(=O)OCCOCCOC(=O)N(Cc1cccc[n+]1C)C(C)=O`: 55 nM.
As for `CCCCCCCCCCCCCCCCCCOC(=O)N(Cc1cccc[n+]1CC)C(C)=O.[I-]`, the ED50 in the test on Rattus norvegicus [1] was 0.17 mg/kg. Also, half-maximal inhibition in the test filed under Oryctolagus cuniculus (Oryctolagus cuniculus) (IC50) required 870 nM.
On the same counts, the results for `CCCCCCCCCCCCCCCNC(=O)OCC1CCC(COC(=O)N(Cc2cccc[n+]2CC)C(C)=O)O1.[I-]` (centres undefined) are 0.098 mg/kg and 72 nM.
Consider `CCCCCCCCCCCCCCCCCCOCCSCCOC(=O)N(Cc1cccc[n+]1CC)C(C)=O`, for which the IC50 in the test listed under Oryctolagus cuniculus (Oryctolagus cuniculus) was 15 nM.
For the molecule `CCSCCOC(=O)N(Cc1cccc[n+]1CC)C(C)=O.[I-]`, in the test on Rattus norvegicus [1], the ED50 was 0.37 mg/kg. Besides, the IC50 in the test filed under Oryctolagus cuniculus (Oryctolagus cuniculus) is 190 nM.
The matching figures for `CCCCCCCCCCCCCCCCCNC(=O)OCCSCCOC(=O)N(Cc1cccc[n+]1CC)C(=O)CCCCCCCCCCCCCCC.[I-]`: more than 5 mg/kg and 8700 nM.
`CCCCCCCCCCCCCCCCCNC(=O)OCCSCCOC(=O)N(Cc1cccc[n+]1CC)C(C)=O` [listing 3 of 3 here] displayed an IC50 in the test filed under Oryctolagus cuniculus of 12 nM.
For the molecule `CC[n+]1ccccc1CN(C(C)=O)C(=O)OCCOCCOC(=O)C(C)(C)C.[I-]`, in the test on Rattus norvegicus [1], the ED50 was more than 5 mg/kg. For the same molecule, the IC50 in the test filed under Oryctolagus cuniculus (Oryctolagus cuniculus) worked out at 1700 nM.
For the molecule `CCCCCCCCCCCCCCCCCCNC(=O)OCC(COC(=O)N(Cc1cccc[n+]1CC)C(C)=O)OC.[I-]` (centres undefined), the ED50 with Rattus norvegicus [1] is 0.011 mg/kg. In addition, inhibition in the test listed under Oryctolagus cuniculus was half-maximal at 11 nM (IC50).
As to `CCOC(=O)N(Cc1cccc[n+]1CC)C(C)=O.[I-]`, the ED50 in the test with Rattus norvegicus [1] was more than 5 mg/kg. In addition, 24000 nM corresponded to half-maximal inhibition in the test filed under Oryctolagus cuniculus (Oryctolagus cuniculus) (IC50).
